Test results reported in ChEMBL document CHEMBL4689842, “EUbOPEN Chemogenomics Library wave 1” (2021).

Test system: U2OS
Test: Multiplex assay against U2OS
Assay type: toxicity, cell-based
Conditions: human
Outline: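 Cells were classed with CellPathfinder machine-learning gating, first as Hoechst high-intensity objects or normal cells, then (normal cells) as healthy, pyknosed or fragmented nuclei, and finally (pyknosed cells) as mitotic or apoptotic. Staining of live cells at seeding used Hoechst33342, BioTracker Green Microtubule Cytoskeleton Dye, MitoTracker Red and Annexin V Alexa Fluor 680, with imaging on a CQ1 microscope at 37°C and 5% CO2 after compound addition. Tubulin, mitochondrial-mass and membrane-permeability phenotypes are per cents of healthy-nucleus cells.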

[1] = 12 h, 1 µM, compound concentration 1 uM, replicate 1
[2] = 12 h, 1 µM, compound concentration 1 uM, replicate 2
[3] = 12 h, 10 µM, compound concentration 10 uM, replicate 1
[4] = 12 h, 10 µM, compound concentration 10 uM, replicate 2
[5] = 24 h, 1 µM, compound concentration 1 uM, replicate 1
[6] = 24 h, 1 µM, compound concentration 1 uM, replicate 2
[7] = 24 h, 10 µM, compound concentration 10 uM, replicate 1
[8] = 24 h, 10 µM, compound concentration 10 uM, replicate 2

COc1cccc2cc(-c3nc([C@H]4CC[C@H](C(=O)O)CC4)n4ncnc(N)c34)[nH]c12 [OSI-027]
Population Apoptotic (%) [1]: 55% | Population Fragmented Nuclei (%) [1]: 14% | Population Healthy Nuclei (%) [1]: 81% | Population Hoechst High Intensity Objects (%) [1]: 1% | Population Membrane Permeable-Phenotype (%) [1]: 10% | Population Mitochondria Different-Phenotype (%) [1]: 6% | Population Mitotic Cells (%) [1]: 44% | Population Normal (%) [1]: 98% | Population Pyknosed Nuclei (%) [1]: 3% | Population Tubulin-Different-Phenotype (%) [1]: 21% | Total Cell Count [1]: 227 | Population Apoptotic (%) [2]: 33% | Population Fragmented Nuclei (%) [2]: 18% | Population Healthy Nuclei (%) [2]: 79% | Population Hoechst High Intensity Objects (%) [2]: 7% | Population Membrane Permeable-Phenotype (%) [2]: 8% | Population Mitochondria Different-Phenotype (%) [2]: 3% | Population Mitotic Cells (%) [2]: 66% | Population Normal (%) [2]: 92% | Population Pyknosed Nuclei (%) [2]: 1% | Population Tubulin-Different-Phenotype (%) [2]: 31% | Total Cell Count [2]: 117 | Population Apoptotic (%) [3]: 8% | Population Fragmented Nuclei (%) [3]: 5% | Population Healthy Nuclei (%) [3]: 76% | Population Hoechst High Intensity Objects (%) [3]: 10% | Population Membrane Permeable-Phenotype (%) [3]: 10% | Population Mitochondria Different-Phenotype (%) [3]: 21% | Population Mitotic Cells (%) [3]: 91% | Population Normal (%) [3]: 89% | Population Pyknosed Nuclei (%) [3]: 17% | Population Tubulin-Different-Phenotype (%) [3]: 27% | Total Cell Count [3]: 160 | Population Apoptotic (%) [4]: 14% | Population Fragmented Nuclei (%) [4]: 14% | Population Healthy Nuclei (%) [4]: 78% | Population Hoechst High Intensity Objects (%) [4]: 17% | Population Membrane Permeable-Phenotype (%) [4]: 7% | Population Mitochondria Different-Phenotype (%) [4]: 26% | Population Mitotic Cells (%) [4]: 85% | Population Normal (%) [4]: 82% | Population Pyknosed Nuclei (%) [4]: 7% | Population Tubulin-Different-Phenotype (%) [4]: 39% | Total Cell Count [4]: 101 | Population Apoptotic (%) [5]: 29% | Population Fragmented Nuclei (%) [5]: 10% | Population Healthy Nuclei (%) [5]: 81% | Population Hoechst High Intensity Objects (%) [5]: 3% | Population Membrane Permeable-Phenotype (%) [5]: 6% | Population Mitochondria Different-Phenotype (%) [5]: 5% | Population Mitotic Cells (%) [5]: 70% | Population Normal (%) [5]: 96% | Population Pyknosed Nuclei (%) [5]: 8% | Total Cell Count [5]: 270 | Population Apoptotic (%) [6]: 42% | Population Fragmented Nuclei (%) [6]: 13% | Population Healthy Nuclei (%) [6]: 82% | Population Hoechst High Intensity Objects (%) [6]: 5% | Population Membrane Permeable-Phenotype (%) [6]: 10% | Population Mitochondria Different-Phenotype (%) [6]: 7% | Population Mitotic Cells (%) [6]: 57% | Population Normal (%) [6]: 94% | Population Pyknosed Nuclei (%) [6]: 3% | Population Tubulin-Different-Phenotype (%) [6]: 29% | Total Cell Count [6]: 144 | Population Apoptotic (%) [7]: 13% | Population Fragmented Nuclei (%) [7]: 6% | Population Healthy Nuclei (%) [7]: 81% | Population Hoechst High Intensity Objects (%) [7]: 7% | Population Membrane Permeable-Phenotype (%) [7]: 12% | Population Mitochondria Different-Phenotype (%) [7]: 20% | Population Mitotic Cells (%) [7]: 86% | Population Normal (%) [7]: 92% | Population Pyknosed Nuclei (%) [7]: 11% | Population Tubulin-Different-Phenotype (%) [7]: 31% | Total Cell Count [7]: 190 | Population Apoptotic (%) [8]: 0% | Population Fragmented Nuclei (%) [8]: 14% | Population Healthy Nuclei (%) [8]: 84% | Population Hoechst High Intensity Objects (%) [8]: 11% | Population Membrane Permeable-Phenotype (%) [8]: 11% | Population Mitochondria Different-Phenotype (%) [8]: 31% | Population Mitotic Cells (%) [8]: 100% | Population Normal (%) [8]: 88% | Population Pyknosed Nuclei (%) [8]: 1% | Population Tubulin-Different-Phenotype (%) [8]: 34% | Total Cell Count [8]: 120

CCCS(=O)(=O)Nc1ccc(F)c(C(=O)c2c[nH]c3ncc(Cl)cc23)c1F [PLX-4720]
Population Apoptotic (%) [1]: 55% | Population Fragmented Nuclei (%) [1]: 6% | Population Healthy Nuclei (%) [1]: 88% | Population Hoechst High Intensity Objects (%) [1]: 2% | Population Membrane Permeable-Phenotype (%) [1]: 14% | Population Mitochondria Different-Phenotype (%) [1]: 21% | Population Mitotic Cells (%) [1]: 44% | Population Normal (%) [1]: 97% | Population Pyknosed Nuclei (%) [1]: 5% | Population Tubulin-Different-Phenotype (%) [1]: 26% | Total Cell Count [1]: 145 | Population Apoptotic (%) [2]: 33% | Population Fragmented Nuclei (%) [2]: 7% | Population Healthy Nuclei (%) [2]: 89% | Population Hoechst High Intensity Objects (%) [2]: 15% | Population Membrane Permeable-Phenotype (%) [2]: 12% | Population Mitochondria Different-Phenotype (%) [2]: 24% | Population Mitotic Cells (%) [2]: 66% | Population Normal (%) [2]: 84% | Population Pyknosed Nuclei (%) [2]: 3% | Population Tubulin-Different-Phenotype (%) [2]: 28% | Total Cell Count [2]: 153 | Population Apoptotic (%) [3]: 50% | Population Healthy Nuclei (%) [3]: 89% | Population Hoechst High Intensity Objects (%) [3]: 3% | Population Membrane Permeable-Phenotype (%) [3]: 8% | Population Mitochondria Different-Phenotype (%) [3]: 30% | Population Mitotic Cells (%) [3]: 50% | Population Normal (%) [3]: 96% | Population Pyknosed Nuclei (%) [3]: 4% | Population Tubulin-Different-Phenotype (%) [3]: 26% | Total Cell Count [3]: 164 | Population Apoptotic (%) [4]: 0% | Population Fragmented Nuclei (%) [4]: 6% | Population Healthy Nuclei (%) [4]: 88% | Population Hoechst High Intensity Objects (%) [4]: 9% | Population Membrane Permeable-Phenotype (%) [4]: 11% | Population Mitochondria Different-Phenotype (%) [4]: 31% | Population Mitotic Cells (%) [4]: 100% | Population Normal (%) [4]: 90% | Population Pyknosed Nuclei (%) [4]: 5% | Population Tubulin-Different-Phenotype (%) [4]: 23% | Total Cell Count [4]: 101 | Population Apoptotic (%) [5]: 43% | Population Fragmented Nuclei (%) [5]: 5% | Population Healthy Nuclei (%) [5]: 86% | Population Hoechst High Intensity Objects (%) [5]: 3% | Population Membrane Permeable-Phenotype (%) [5]: 16% | Population Mitochondria Different-Phenotype (%) [5]: 26% | Population Mitotic Cells (%) [5]: 56% | Population Normal (%) [5]: 96% | Population Pyknosed Nuclei (%) [5]: 7% | Population Tubulin-Different-Phenotype (%) [5]: 22% | Total Cell Count [5]: 201 | Population Apoptotic (%) [6]: 11% | Population Fragmented Nuclei (%) [6]: 3% | Population Healthy Nuclei (%) [6]: 88% | Population Hoechst High Intensity Objects (%) [6]: 11% | Population Membrane Permeable-Phenotype (%) [6]: 9% | Population Mitochondria Different-Phenotype (%) [6]: 25% | Population Mitotic Cells (%) [6]: 88% | Population Normal (%) [6]: 88% | Population Pyknosed Nuclei (%) [6]: 8% | Population Tubulin-Different-Phenotype (%) [6]: 23% | Total Cell Count [6]: 198 | Population Apoptotic (%) [7]: 20% | Population Fragmented Nuclei (%) [7]: 2% | Population Healthy Nuclei (%) [7]: 92% | Population Hoechst High Intensity Objects (%) [7]: 2% | Population Membrane Permeable-Phenotype (%) [7]: 5% | Population Mitochondria Different-Phenotype (%) [7]: 32% | Population Mitotic Cells (%) [7]: 80% | Population Normal (%) [7]: 97% | Population Pyknosed Nuclei (%) [7]: 5% | Population Tubulin-Different-Phenotype (%) [7]: 24% | Total Cell Count [7]: 152 | Population Apoptotic (%) [8]: 57% | Population Fragmented Nuclei (%) [8]: 4% | Population Healthy Nuclei (%) [8]: 91% | Population Hoechst High Intensity Objects (%) [8]: 7% | Population Membrane Permeable-Phenotype (%) [8]: 7% | Population Mitochondria Different-Phenotype (%) [8]: 38% | Population Mitotic Cells (%) [8]: 42% | Population Normal (%) [8]: 92% | Population Pyknosed Nuclei (%) [8]: 3% | Population Tubulin-Different-Phenotype (%) [8]: 32% | Total Cell Count [8]: 93
